pIC50: −log10 of the molar value.
What follows are compounds tested against PI3-kinase p110-delta/p85-alpha (Homo sapiens, UniProt O00329) (assay: Inhibition of human full length recombinant His-tagged PIK3CD/PIK3R1 expressed in baculovirus expression system after 60 mins by LanthaScreen Eu binding assay in presence of kinase tracer 314).
Procedure, shortened: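 Binding displacement in 50 mM HEPES pH 7.5, 10 mM MgCl2, 1 mM EGTA, 0.01% Brij-35. Enzyme 0.5 nM with Eu-anti-GST antibody 2 nM added to pre-spotted compound, then tracer 314 10 nM (all final). Controls omit enzyme. 60 min at room temperature; TR-FRET read at excitation 320 nm, emission 615/665 nm. Results as pIC50.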

PI3-kinase p110-delta/p85-alpha, sequence (P27986 whole entry): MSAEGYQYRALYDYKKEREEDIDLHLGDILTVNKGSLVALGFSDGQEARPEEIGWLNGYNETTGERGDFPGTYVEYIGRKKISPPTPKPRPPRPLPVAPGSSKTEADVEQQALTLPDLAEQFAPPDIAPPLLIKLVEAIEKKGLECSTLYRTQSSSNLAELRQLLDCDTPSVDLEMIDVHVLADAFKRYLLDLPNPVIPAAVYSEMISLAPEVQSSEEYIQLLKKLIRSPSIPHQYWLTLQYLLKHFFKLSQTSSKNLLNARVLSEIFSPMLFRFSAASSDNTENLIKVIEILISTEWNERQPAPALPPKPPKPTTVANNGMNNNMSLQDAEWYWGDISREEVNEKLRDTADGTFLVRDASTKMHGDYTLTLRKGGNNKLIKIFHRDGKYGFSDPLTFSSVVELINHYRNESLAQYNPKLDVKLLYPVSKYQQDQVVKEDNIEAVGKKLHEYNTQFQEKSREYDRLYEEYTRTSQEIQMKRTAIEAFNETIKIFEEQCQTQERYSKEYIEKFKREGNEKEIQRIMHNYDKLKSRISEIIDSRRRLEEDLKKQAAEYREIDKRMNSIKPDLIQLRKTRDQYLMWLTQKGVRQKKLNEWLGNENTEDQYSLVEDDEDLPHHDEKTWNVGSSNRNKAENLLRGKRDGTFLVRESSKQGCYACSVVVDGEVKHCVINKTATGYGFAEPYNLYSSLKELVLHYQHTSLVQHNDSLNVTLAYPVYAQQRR
PI3-kinase p110-delta/p85-alpha, sequence (O00329 whole entry): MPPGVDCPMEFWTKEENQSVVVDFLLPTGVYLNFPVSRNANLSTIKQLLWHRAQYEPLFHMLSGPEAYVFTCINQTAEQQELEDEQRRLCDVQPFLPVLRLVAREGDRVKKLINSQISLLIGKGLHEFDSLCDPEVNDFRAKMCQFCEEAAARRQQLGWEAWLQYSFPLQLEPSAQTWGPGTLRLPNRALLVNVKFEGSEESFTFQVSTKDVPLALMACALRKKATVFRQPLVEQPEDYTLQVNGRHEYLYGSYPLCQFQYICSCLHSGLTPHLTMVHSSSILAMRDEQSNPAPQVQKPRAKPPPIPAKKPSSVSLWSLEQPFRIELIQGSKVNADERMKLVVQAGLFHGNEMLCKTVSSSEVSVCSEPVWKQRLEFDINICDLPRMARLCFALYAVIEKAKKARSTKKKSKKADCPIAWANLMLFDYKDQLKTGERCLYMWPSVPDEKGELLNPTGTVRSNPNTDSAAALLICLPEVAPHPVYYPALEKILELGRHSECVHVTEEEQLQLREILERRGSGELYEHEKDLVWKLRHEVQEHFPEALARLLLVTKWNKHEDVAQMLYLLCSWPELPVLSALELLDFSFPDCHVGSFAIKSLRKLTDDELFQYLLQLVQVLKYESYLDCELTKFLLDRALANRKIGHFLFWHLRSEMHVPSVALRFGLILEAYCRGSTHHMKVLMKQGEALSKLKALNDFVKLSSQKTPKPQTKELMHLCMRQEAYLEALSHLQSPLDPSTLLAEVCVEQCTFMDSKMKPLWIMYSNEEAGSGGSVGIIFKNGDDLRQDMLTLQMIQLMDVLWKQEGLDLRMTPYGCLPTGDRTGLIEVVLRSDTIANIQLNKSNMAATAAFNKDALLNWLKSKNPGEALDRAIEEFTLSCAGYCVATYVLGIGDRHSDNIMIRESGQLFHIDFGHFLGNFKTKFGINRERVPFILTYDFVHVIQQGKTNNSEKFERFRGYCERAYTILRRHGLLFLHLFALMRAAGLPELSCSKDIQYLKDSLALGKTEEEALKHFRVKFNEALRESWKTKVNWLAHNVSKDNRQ

| Structure (SMILES) | pIC50 |
| --- | --- |
| CN(Cc1ccccc1)c1ncnc2ccc(Br)cc12 | 5.16 |
| Cc1nc2ccc(Cl)cn2c1-c1ccnc(N)n1 | 5.59 |
| O=C(C1CC=CCC1)N1CCCC(c2n[nH]c3ncccc23)C1 (stereo unspecified) | 5.07 |
| c1ccc(CSc2nc(N3CCOCC3)c3sccc3n2)cc1 | 5.42 |
| Clc1ccc2ncnc(NCCCc3ccccc3)c2c1 | 5.50 |
| Clc1ccc2ncnc(NCCOc3ccccc3)c2c1 | 5.26 |
| CN1CCC(NCc2ccc(Nc3ncc4cnn([C@H]5C[C@@H]6CC[C@H]5C6)c4n3)cc2)CC1 | 6.47 |
| Cc1nn(-c2ccccc2)c2c1-c1nc(N)ncc1CC2 | 5.09 |

Other lines, results leading:

| pIC50 | Structure (SMILES) |
| --- | --- |
| 6.37 | Cn1ccc2cc(-c3cnc4cnc(-c5cccc(C(N)=O)c5)cn34)ccc21 |
| 5.19 | c1cncc(CCNc2ccc3ncc(-c4cc5ccccc5s4)n3n2)c1 |
| 5.61 | NC(=O)c1nc(-c2ccc3ncccc3c2)nc2c1[nH]c(=O)n2CCc1ccccc1 |

What follows are compounds tested against Phosphatidylinositol 4,5-bisphosphate 3-kinase catalytic subunit gamma isoform (Homo sapiens, UniProt P48736) (assay: Inhibition of human PI3Kgamma using PIP2 as substrate by HTRF assay in presence of biotin-PIP3).
Phosphatidylinositol 4,5-bisphosphate 3-kinase catalytic subunit gamma isoform, sequence (P48736 whole entry, the tested form may be a part, canonical isoform): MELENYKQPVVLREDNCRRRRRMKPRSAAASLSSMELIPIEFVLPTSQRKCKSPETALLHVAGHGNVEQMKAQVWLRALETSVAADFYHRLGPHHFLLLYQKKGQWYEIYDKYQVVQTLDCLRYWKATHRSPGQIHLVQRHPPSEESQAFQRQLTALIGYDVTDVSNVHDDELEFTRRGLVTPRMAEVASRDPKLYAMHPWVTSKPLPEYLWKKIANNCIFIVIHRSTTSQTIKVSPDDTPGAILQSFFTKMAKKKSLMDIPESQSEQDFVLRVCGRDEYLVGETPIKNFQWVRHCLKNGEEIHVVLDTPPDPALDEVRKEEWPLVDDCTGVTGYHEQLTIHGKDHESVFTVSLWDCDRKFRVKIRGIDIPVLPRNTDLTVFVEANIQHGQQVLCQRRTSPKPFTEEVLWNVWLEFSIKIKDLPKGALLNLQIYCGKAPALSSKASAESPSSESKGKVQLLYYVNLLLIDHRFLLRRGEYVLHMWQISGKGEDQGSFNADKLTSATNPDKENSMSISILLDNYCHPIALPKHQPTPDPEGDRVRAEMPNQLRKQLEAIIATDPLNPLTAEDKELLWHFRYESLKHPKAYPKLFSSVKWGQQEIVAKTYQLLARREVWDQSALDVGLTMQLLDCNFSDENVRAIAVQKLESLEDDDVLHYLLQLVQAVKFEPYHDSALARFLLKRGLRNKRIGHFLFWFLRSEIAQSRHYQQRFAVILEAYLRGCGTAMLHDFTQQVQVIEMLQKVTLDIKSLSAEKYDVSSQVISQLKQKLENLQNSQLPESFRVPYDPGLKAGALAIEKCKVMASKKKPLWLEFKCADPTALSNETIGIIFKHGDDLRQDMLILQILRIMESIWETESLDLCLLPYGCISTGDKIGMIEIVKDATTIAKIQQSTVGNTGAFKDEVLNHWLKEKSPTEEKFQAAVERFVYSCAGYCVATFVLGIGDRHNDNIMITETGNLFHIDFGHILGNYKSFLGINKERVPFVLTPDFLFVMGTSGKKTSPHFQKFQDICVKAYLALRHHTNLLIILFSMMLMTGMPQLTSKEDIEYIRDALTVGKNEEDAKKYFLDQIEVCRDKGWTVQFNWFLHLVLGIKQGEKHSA
Procedure, shortened: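 HTRF enzyme assay: PI3Kγ added to mix of ATP, MgCl2 and PIP2 substrate (apparent Km 200 µM ATP, 15 µM PIP2). PIP3 product read by displacement of biotin-PIP3 from Eu-anti-GST antibody/GST-GRP1 PH domain/biotin-PIP3/streptavidin-APC complex. Primary screen at 10 µM, hits >2 SD from mean; confirmation in triplicate at 10 µM; dose response as pIC50.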

| Structure (SMILES) | pIC50 |
| --- | --- |
| FC(F)(F)c1cc(Nc2nc3ccccc3s2)cc(C(F)(F)F)c1 | 5.26 |
| COc1cncc(-c2cnn3ccc(NC4CCC(O)CC4)nc23)c1 (stereo unspecified) | 5.24 |

Now from value to compound:

| pIC50 | Structure (SMILES) |
| --- | --- |
| 5.62 | COc1cc(-c2cnn3ccc(Nc4ccc(C(C)C)cc4)nc23)ccc1O |
| 5.21 | COc1cc(Nc2ccn3ncc(-c4cccc(C(N)=O)c4)c3n2)cc(OC)c1OC |
| 5.16 | COc1cc(-c2cnc3ccc(NCc4ccco4)nn23)ccc1O |
